Published values gathered from unrelated publications.
Compare with care: the assays were run in different laboratories.
Target: Serine/threonine-protein kinase SIK2 (SIK2, Homo sapiens, UniProt Q9H0K1)

With `C[C@H]1CCN(c2nccc(-c3cnn4ncccc34)n2)C1` the remaining binding was 100% (binding; 1 µM).
The remaining binding of `CNCc1ccccc1-c1csc([C@H](C)Nc2nc(C)nc3cc(OC)c(OC)cc23)c1` is reported as 100% (cell-free assay, competition with immobilised ligand; 1 µM).
`O=C(NCC1CCOCC1)c1n[nH]cc1NC(=O)c1c(F)cccc1F` gave a remaining binding of 83% (binding, competition with immobilised ligand; 1 µM).
For `COc1ncc2cc3ccccc3nc2c1C#N`, the remaining binding was 94% (cell-free assay, competition with immobilised ligand; 5 µM).
`CNC(=O)[C@@H]1CC[C@@H](n2c(-c3ccc4cnccc4c3)nc3ccc(C(=O)NCc4cccc(C(N)=O)c4)cc32)C1` gave a remaining binding of 97% (binding, competition with immobilised ligand; 1 µM).
`C=CC(=O)N1CCC(C(=O)NCC(=O)N2CCN(c3nc(-c4cnc(N)nc4C(F)F)nc(N4CCOCC4)n3)CC2)CC1` has a remaining binding of 96% (binding, competition with immobilised ligand; 1 µM).
With `CC1CCCN1c1nccc(-c2cnn3ncccc23)n1` (stereo not shown) the remaining binding was 90% (binding; 1 µM).
For `FC(F)(F)Oc1cccc(-c2cnc3ccc(-c4ccncc4)nn23)c1`, the remaining binding was 52% (binding, competition with immobilised ligand; 5 µM).
`COc1cc(-c2cn(C3CCc4c(F)cccc4N(CC(F)(F)F)C3=O)nn2)ccc1-n1cnc(C)c1` (stereo not shown) gave a remaining binding of 100% (cell-free assay, competition with immobilised ligand; 1 µM).
With `COc1cnc(Nc2cccc(S(N)(=O)=O)c2)nc1N1CCN(c2ccccc2)C(=O)C1` the remaining binding was 92% (binding, competition with immobilised ligand; 1 µM).
The remaining binding of `CN(C)c1ncc(F)c(-c2cnn3ncccc23)n1` is reported as 100% (binding; 1 µM).
`COc1ccc2c(c1)O[C@@H](c1ccc(OC)c(OC)c1)C[C@H]2NC(=O)C1(c2ccc3c(c2)OC(F)(F)O3)CC1` gave a remaining binding of 95% (cell-free assay, competition with immobilised ligand; 1 µM).
With `COc1ccnn2ncc(-c3ccnc(N(C)C)n3)c12` the remaining binding was 92% (binding; 1 µM).
The remaining binding of `O=C(c1ccc(Nc2nccc(-c3cc4ccccc4s3)n2)cc1)N1CCC(N2CCCC2)CC1` is reported as 45% (binding, competition with immobilised ligand; 1 µM).
`C[C@@H](c1cccc(C#N)c1)n1cc(Cl)cc(C(N)=O)c1=N` gave a remaining binding of 100% (cell-free assay, competition with immobilised ligand; 1 µM).
`O=C(c1ccc(Nc2ncc(Cl)c(-c3cc4ccccc4s3)n2)cc1)N1CCC(N2CCCC2)CC1` gave a remaining binding of 27% (binding, competition with immobilised ligand; 1 µM).
The remaining binding of `CC(=O)Nc1c(C(C)=O)c(=O)n(C)c2nc(-c3ccc(Cl)cc3Cl)c(-c3ccc(Cl)cc3)cc12` is reported as 100% (cell-free assay, competition with immobilised ligand; 1 µM).
For `CN(c1nccc(-c2cnn3ncccc23)n1)C1CC1`, the remaining binding was 100% (binding; 1 µM).
The remaining binding of `CN1CCN(c2cnc3c(C4CCN(C(=O)c5ccc(OC(F)(F)F)cc5N)CC4)ncnc3c2)CC1` is reported as 100% (cell-free assay, competition with immobilised ligand; 1 µM).
With `N[C@@H]1CCN(c2nccc(-c3cnn4ncccc34)n2)C1` the remaining binding was 100% (binding; 1 µM).
`N#Cc1ccc(Nc2ccc3[nH]c(=O)[nH]c3c2)c(Cl)c1` has a remaining binding of 100% (cell-free assay, competition with immobilised ligand; 1 µM).
The remaining binding of `O=C(NCCCN1CCOCC1)c1ccc(Nc2nccc(-c3cc4ccccc4s3)n2)cc1` is reported as 51% (binding, competition with immobilised ligand; 1 µM).
